For eleven compounds, MIC results are on record in ChEMBL document CHEMBL1126175, “Synthesis and antibacterial activity of new tetracyclic quinolone antibacterials” (J Med Chem, 1992).

Test [1] deals with Escherichia coli. Briefly: In vitro antibacterial activity against Escherichia coli KC-14, Ec(K), (gram-negative). It is filed as functional. In short, it runs like this: (§1)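 MIC by serial 2-fold agar dilution on Mueller–Hinton agar; inoculum about 10^6 CFU/mL; MIC taken as lowest concentration preventing visible growth after 18 h at 37 °C.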
The next test deals with Enterococcus faecalis. Briefly: In vitro antibacterial activity against Enterococcus faecalis IID 682,[…],(gram-positive). It is filed as functional. The essentials: as §1
Test [2] deals with Staphylococcus aureus. Nature of the test: In vitro antibacterial activity against staphylococcus aureus FDA 209P JC-1,Sa(F)(gram-positive). It is filed as functional. The essentials: as §1
The subject of test [3] is Staphylococcus epidermidis. Briefly: In vitro antibacterial activity against staphylococcus epidermidis IAM 1296, (gram-positive). It is filed as functional. In short, it runs like this: as §1
The subject of test [4] is Pseudomonas aeruginosa. Nature of the test: In vitro antibacterial activity against Pseudomonas aeruginosa IFO 3445,Pa(I),(gram-negative). It is filed as functional. The essentials: as §1
Test [5] relates to Pseudomonas aeruginosa. Briefly: In vitro antibacterial activity against Pseudomonas aeruginosa E-2,Pa(E),(gram-negative). It is filed as functional. The essentials: as §1
The test system of test [6] is Staphylococcus aureus. Briefly: In vitro antibacterial activity against staphylococcus aureus IID 803,(gram-positive). It is filed as functional. The essentials: as §1
The subject of another test is Klebsiella pneumoniae. Briefly: In vitro antibacterial activity against klebsiella pneumoniae B54,Kp,(gram-negative). It is filed as functional.
The subject of test [7] is Escherichia coli. Briefly: In vitro antibacterial activity against Escherichia coli NIHJ JC-2,(gram-negative).
The test system of test [8] is Escherichia coli. Briefly: In vitro antibacterial activity was measured against nalidixic acid resistant strain 1 from Escherichia coli KC-14. It is filed as functional. The essentials: (§2)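 MIC by serial 2-fold agar dilution on Mueller–Hinton agar, inoculum about 10^6 CFU/mL. Plates were incubated 37 °C for 18 h. MIC was the lowest concentration preventing visible growth.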

For test [9], the system named is Escherichia coli. Briefly: In vitro antibacterial activity was measured against nalidixic acid resistant strain 7 from Escherichia coli KC-14. It is filed as functional. In short, it runs like this: as §2
Test [10] has as its system Escherichia coli. Nature of the test: In vitro antibacterial activity was measured against nalidixic acid resistant strain 2 from Escherichia coli KC-14. It is filed as functional. In short, it runs like this:
as §2

Test [11] concerns Escherichia coli. Briefly: In vitro antibacterial activity was measured against nalidixic acid resistant strain 4 from Escherichia coli KC-14. It is filed as functional. The essentials:
as §2

The test system of test [12] is Escherichia coli. Nature of the test: In vitro antibacterial activity was measured against nalidixic acid resistant strain 3 from Escherichia coli KC-14. It is filed as functional. The essentials: as §2
For test [13], the system named is Escherichia coli. Briefly: In vitro antibacterial activity was measured against nalidixic acid resistant strain 6 from Escherichia coli KC-14. It is filed as functional. In short, it runs like this: as §2
Test [14] concerns Escherichia coli. Nature of the test: In vitro antibacterial activity was measured against nalidixic acid resistant strain 5 from Escherichia coli KC-14. It is filed as functional. In short, it runs like this: as §2

≈ marks a conversion by molar mass, not a printed value.

One may read the MIC as the smallest concentration in the dilution series that meets the test's criterion for growth inhibition. Lower therefore signals inhibition by little substance. Consider `NC1CCN(c2c(F)cc3c(=O)c(C(=O)O)c4scc5n4c3c2OC5)C1` (stereo unspecified), for which the MIC with Escherichia coli [1] worked out at 0.1 µg/mL (≈ 0.266 µM); against Enterococcus faecalis, 0.78 µg/mL (≈ 2.08 µM); against Staphylococcus aureus [2] it was 0.2 µg/mL (≈ 0.533 µM); in test [3] it was 0.78 µg/mL (≈ 2.08 µM); against Pseudomonas aeruginosa [4] it was 0.78 µg/mL (≈ 2.08 µM); in the test on Pseudomonas aeruginosa [5] it was 0.78 µg/mL (≈ 2.08 µM). Besides, the MIC against Staphylococcus aureus [6] was found to be 0.39 µg/mL (≈ 1.04 µM); with Klebsiella pneumoniae, 0.1 µg/mL (≈ 0.266 µM); with Escherichia coli [7], 0.2 µg/mL (≈ 0.533 µM).

For the compound `O=C(O)c1c(=O)c2cc(F)c(N3CCOCC3)c3c2n2c(csc12)CO3`, the MIC turned out to be 0.39 µg/mL (≈ 1.04 µM) in the test with Escherichia coli [1]; 0.39 µg/mL (≈ 1.04 µM) in the test on Enterococcus faecalis; 0.05 µg/mL (≈ 0.133 µM) against Staphylococcus aureus [2]; 0.1 µg/mL (≈ 0.266 µM) in test [3]; 1.56 µg/mL (≈ 4.14 µM) in the test on Pseudomonas aeruginosa [4]; 0.39 µg/mL (≈ 1.04 µM) in the test on Pseudomonas aeruginosa [5]. The results for the MIC against Staphylococcus aureus [6], against Klebsiella pneumoniae and in the test with Escherichia coli [7] were 0.05 µg/mL (≈ 0.133 µM), 0.2 µg/mL (≈ 0.531 µM) and 0.39 µg/mL (≈ 1.04 µM), respectively.

Take `CSc1c(F)cc2c(=O)c(C(=O)O)c3scc4n3c2c1OC4`: the MIC with Escherichia coli [1] is 0.2 µg/mL (≈ 0.593 µM); in the test on Enterococcus faecalis, 3.13 µg/mL (≈ 9.28 µM); against Staphylococcus aureus [2] it was 0.2 µg/mL (≈ 0.593 µM); in test [3] it was 0.2 µg/mL (≈ 0.593 µM); with Pseudomonas aeruginosa [4], 1.56 µg/mL (≈ 4.62 µM); with Pseudomonas aeruginosa [5], 3.13 µg/mL (≈ 9.28 µM). For the same compound, the minimum inhibitory concentration (MIC) in the test on Staphylococcus aureus [6] came to 0.1 µg/mL (≈ 0.296 µM); in the test on Klebsiella pneumoniae it was 0.39 µg/mL (≈ 1.16 µM); against Escherichia coli [7], 0.39 µg/mL (≈ 1.16 µM).

As for `CCn1cc(C(=O)O)c(=O)c2ccc(C)nc21` [NALIDIXIC ACID], the MIC with Escherichia coli [8] was greater than 1600 µg/mL; in the test with Escherichia coli [9] it was 100 µg/mL (≈ 431 µM); with Escherichia coli [10], greater than 1600 µg/mL; against Escherichia coli [11], 100 µg/mL (≈ 431 µM); in the test on Escherichia coli [12] it was 200 µg/mL (≈ 861 µM); with Escherichia coli [13] it was 100 µg/mL (≈ 431 µM). Moreover, the lowest concentration to inhibit growth against Escherichia coli [14] (MIC) was 100 µg/mL (≈ 431 µM).

On to `O=C1CN(c2c(F)cc3c(=O)c(C(=O)O)c4scc5n4c3c2OC5)CCN1`, for which the MIC is 1.56 µg/mL (≈ 4.01 µM) against Escherichia coli [1]; 3.13 µg/mL (≈ 8.04 µM) in the test with Enterococcus faecalis; 3.13 µg/mL (≈ 8.04 µM) in the test with Staphylococcus aureus [2]; 12.5 µg/mL (≈ 32.1 µM) in [3]; 6.25 µg/mL (≈ 16.1 µM) in the test with Pseudomonas aeruginosa [4]; 6.25 µg/mL (≈ 16.1 µM) against Pseudomonas aeruginosa [5]. The MIC with Staphylococcus aureus [6], in the test on Klebsiella pneumoniae and with Escherichia coli [7] was 1.56 µg/mL (≈ 4.01 µM) throughout.

Regarding `CC1CN(c2c(F)cc3c(=O)c(C(=O)O)c4scc5n4c3c2OC5)CCN1` (stereo unspecified), the MIC was 0.1 µg/mL (≈ 0.257 µM) against Escherichia coli [1]; 0.78 µg/mL (≈ 2 µM) in the test with Enterococcus faecalis; 0.2 µg/mL (≈ 0.514 µM) against Staphylococcus aureus [2]; 0.78 µg/mL (≈ 2 µM) in [3]; 1.56 µg/mL (≈ 4.01 µM) against Pseudomonas aeruginosa [4]; 0.78 µg/mL (≈ 2 µM) against Pseudomonas aeruginosa [5]. The MIC against Staphylococcus aureus [6] is 0.2 µg/mL (≈ 0.514 µM); with Klebsiella pneumoniae, 0.1 µg/mL (≈ 0.257 µM); against Escherichia coli [7], 0.2 µg/mL (≈ 0.514 µM).

Take `CCn1cc(C(=O)O)c(=O)c2cc(F)c(N3CCNCC3)cc21` [NORFLOXACIN]: the MIC against Escherichia coli [1] came out at 0.2 µg/mL (≈ 0.626 µM); with Enterococcus faecalis it was 1.56 µg/mL (≈ 4.89 µM); in the test on Staphylococcus aureus [2], 0.39 µg/mL (≈ 1.22 µM); in test [3], 3.13 µg/mL (≈ 9.8 µM); in the test with Pseudomonas aeruginosa [4], 1.56 µg/mL (≈ 4.89 µM); in the test on Pseudomonas aeruginosa [5], 1.56 µg/mL (≈ 4.89 µM). The results for the MIC in the test on Staphylococcus aureus [6], with Klebsiella pneumoniae and in the test with Escherichia coli [7] were 1.56 µg/mL (≈ 4.89 µM), 0.1 µg/mL (≈ 0.313 µM) and 0.2 µg/mL (≈ 0.626 µM), respectively.

With `CN1CCN(c2c(F)cc3c(=O)c(S(=O)(=O)O)c4scc5n4c3c2OC5)CC1`, the MIC (against Escherichia coli [1]; against Enterococcus faecalis; with Staphylococcus aureus [2]; in [3]; in the test with Pseudomonas aeruginosa [4]; in the test on Pseudomonas aeruginosa [5]) was greater than 100 µg/mL each time. Further, the MIC against Staphylococcus aureus [6], against Klebsiella pneumoniae and with Escherichia coli [7] was greater than 100 µg/mL each time.

Turning to `CC(=O)NC1CCN(c2c(F)cc3c(=O)c(C(=O)O)c4scc5n4c3c2OC5)C1` (stereo unspecified), the MIC against Escherichia coli [1] was found to be 1.56 µg/mL (≈ 3.74 µM); with Enterococcus faecalis, 0.78 µg/mL (≈ 1.87 µM); in the test with Staphylococcus aureus [2] it was 0.2 µg/mL (≈ 0.479 µM); in [3] it was 0.78 µg/mL (≈ 1.87 µM); in the test with Pseudomonas aeruginosa [4] it was 6.25 µg/mL (≈ 15 µM); against Pseudomonas aeruginosa [5], 6.25 µg/mL (≈ 15 µM). For the same compound, the MIC in the test with Staphylococcus aureus [6] is 0.1 µg/mL (≈ 0.24 µM); in the test with Klebsiella pneumoniae, 1.56 µg/mL (≈ 3.74 µM); against Escherichia coli [7] it was 1.56 µg/mL (≈ 3.74 µM).

As for `CCNCC1CCN(c2c(F)cc3c(=O)c(C(=O)O)c4scc5n4c3c2OC5)C1` (stereo unspecified), the MIC in the test on Escherichia coli [1] was 0.39 µg/mL (≈ 0.934 µM); with Enterococcus faecalis, 0.39 µg/mL (≈ 0.934 µM); in the test on Staphylococcus aureus [2] it was 0.2 µg/mL (≈ 0.479 µM); in test [3], 0.1 µg/mL (≈ 0.24 µM); against Pseudomonas aeruginosa [4], 25 µg/mL (≈ 59.9 µM); against Pseudomonas aeruginosa [5] it was 3.13 µg/mL (≈ 7.5 µM). Also, the MIC worked out at 0.2 µg/mL (≈ 0.479 µM) with Staphylococcus aureus [6] and 0.39 µg/mL (≈ 0.934 µM) in the test with Klebsiella pneumoniae.

As for `O=C(O)c1c(=O)c2cc(F)c(N3CCCC3)c3c2n2c(csc12)CO3`, the MIC against Escherichia coli [1] was found to be 0.2 µg/mL (≈ 0.555 µM); with Enterococcus faecalis, 0.2 µg/mL (≈ 0.555 µM); against Staphylococcus aureus [2], 0.025 µg/mL (≈ 0.0694 µM); in [3], 0.05 µg/mL (≈ 0.139 µM); against Pseudomonas aeruginosa [4] it was 1.56 µg/mL (≈ 4.33 µM); against Pseudomonas aeruginosa [5] it was 1.56 µg/mL (≈ 4.33 µM). The MIC against Staphylococcus aureus [6] came to 0.05 µg/mL (≈ 0.139 µM); against Klebsiella pneumoniae, 0.2 µg/mL (≈ 0.555 µM); in the test on Escherichia coli [7], 0.2 µg/mL (≈ 0.555 µM).
